Blank lines part the entries; values can stand above or below the molecule they belong to. Calls of active or inactive are those of the source. The calls are words filed in the database; no cut-off is given here.
Tests used:
[1] = molecular target: Receptor-type tyrosine-protein kinase FLT3 (Homo sapiens) (UniProt P36888); assay: Inhibition of recombinant human N-terminal GST-tagged Flt3 (564 to end amino acid residues) expressed in baculovirus infected Sf21 insect cells assessed as residual activity at 10 uM; values are per cent of control
[2] = molecular target: Dual specificity tyrosine-phosphorylation-regulated kinase 1A (Rattus norvegicus) (UniProt Q63470); assay: Inhibition of recombinant rat N-terminal GST-tagged DYRK1A (1 to 499 amino acid residues) expressed in Escherichia coli assessed as residual activity at 10 uM; values are per cent of control
MV4-11 [3] = assay: Cell cycle arrest in human MV4-11 cells assessed as accumulation at sub-G1 phase at 0.20 uM after 24 hrs by propidium iodide staining based flow cytometry (reference value: 1.99%); assay type: functional
MV4-11 [4] = assay: Cell cycle arrest in human MV4-11 cells assessed as accumulation at G2/M phase at 0.04 uM after 24 hrs by propidium iodide staining based flow cytometry (reference value: 17.94%); assay type: functional
MV4-11 [5] = assay: Cell cycle arrest in human MV4-11 cells assessed as accumulation at G2/M phase at 0.40 uM after 24 hrs by propidium iodide staining based flow cytometry (reference value: 17.94%); assay type: functional
MDA-MB-453 = assay: Growth inhibition of human MDA-MB-453 cells after 72 hrs by MTT assay; assay type: functional; conditions: MDA-MB-453, 72 h
Summary of the method: (§1)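 72 h antiproliferation assay, resazurin read-out for MV4-11 and MTT read-out for MDA-MB-453; values from at least two replicates.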

[6] = molecular target: Death-associated protein kinase 1 (Homo sapiens) (UniProt P53355); assay: Inhibition of recombinant human N-terminal GST-tagged DAPK1 (1 to 296 amino acid residues) expressed in baculovirus infected Sf21 cells assessed as residual activity at 10 uM; values are per cent of control
MV4-11 [7] = assay: Cell cycle arrest in human MV4-11 cells assessed as accumulation at S phase at 0.20 uM after 24 hrs by propidium iodide staining based flow cytometry (reference value: 19.07%); assay type: functional
[8] = molecular target: Vascular endothelial growth factor receptor 3 (Homo sapiens) (UniProt P35916); assay: Inhibition of recombinant human N-terminal GST-tagged Flt4 (800 to end amino acid residues) expressed in baculovirus infected Sf21 insect cells assessed as residual activity at 10 uM; values are per cent of control
MV4-11 [9] = assay: Cell cycle arrest in human MV4-11 cells assessed as accumulation at G1 phase after 24 hrs by propidium iodide staining based flow cytometry; assay type: functional
[10] = molecular target: Homeodomain-interacting protein kinase 2 (Homo sapiens) (UniProt Q9H2X6); assay: Inhibition of recombinant human N-terminal His6-tagged HIPK2 (165 to 564 amino acid residues) expressed in baculovirus infected Sf21 insect cells assessed as residual activity at 10 uM; values are per cent of control
[11] = molecular target: Dual specificity tyrosine-phosphorylation-regulated kinase 1B (Homo sapiens) (UniProt Q9Y463); assay: Inhibition of DYRK1B (unknown origin) assessed as residual activity at 10 uM; values are per cent of control
[12] = molecular target: Cyclin-dependent kinase 7/ cyclin H (Homo sapiens, UniProt P50613); assay: (§2) Inhibition of CDK7/cyclin H (unknown origin) in presence of [gamma-33P]-ATP […]; assay type: protein-complex assay; conditions: read-out: Ki(app)
MV4-11 [13] = assay: Cell cycle arrest in human MV4-11 cells assessed as accumulation at sub-G1 phase at 0.04 uM after 24 hrs by propidium iodide staining based flow cytometry (reference value: 1.99%); assay type: functional
MV4-11 [14] = assay: Cell cycle arrest in human MV4-11 cells assessed as accumulation at sub-G1 phase at 0.40 uM after 24 hrs by propidium iodide staining based flow cytometry (reference value: 1.99%); assay type: functional
MV4-11 [15] = assay: Cell cycle arrest in human MV4-11 cells assessed as accumulation at G1 phase at 0.20 uM after 24 hrs by propidium iodide staining based flow cytometry (reference value: 61.01%); assay type: functional
MV4-11 [16] = assay: Cell cycle arrest in human MV4-11 cells assessed as accumulation at G1 phase at 0.04 uM after 24 hrs by propidium iodide staining based flow cytometry (reference value: 61.01%); assay type: functional
[17] = molecular target: Serine/threonine-protein kinase pim-1 (Homo sapiens) (UniProt P11309); assay: Inhibition of recombinant full-length human N-terminal GST-tagged Pim-1 expressed in Escherichia coli assessed as residual activity at 10 uM; values are per cent of control
MV4-11 [18] = assay: Growth inhibition of human MV4-11 cells after 72 hrs by resazurin assay; assay type: functional; conditions: MV4-11, 72 h
Summary of the method: as §1

MV4-11 [19] = assay: Cell cycle arrest in human MV4-11 cells assessed as accumulation at S phase at 0.40 uM after 24 hrs by propidium iodide staining based flow cytometry (reference value: 19.07%); assay type: functional
[20] = molecular target: Fibroblast growth factor receptor 1 (Homo sapiens) (UniProt P11362); assay: Inhibition of recombinant human N-terminal GST-tagged FGFR1 (456 to 765 amino acid residues) expressed in baculovirus infected Sf21 insect cells assessed as residual activity at 10 uM; values are per cent of control
Homo sapiens = organism: Homo sapiens; assay: Inhibition of SGK (unknown origin) assessed as residual activity at 10 uM; values are per cent of control
MV4-11 [21] = assay: Cell cycle arrest in human MV4-11 cells assessed as accumulation at G2/M phase at 0.20 uM after 24 hrs by propidium iodide staining based flow cytometry (reference value: 17.94%); assay type: functional
CDK2/Cyclin A2 = CDK2/Cyclin A2 (Homo sapiens, UniProt P24941); assay: Inhibition of CDK2/cyclin A (unknown origin) in presence of [gamma-33P]-ATP […]; assay type: protein-complex assay; conditions: read-out: Ki(app)
MV4-11 [22] = assay: Cell cycle arrest in human MV4-11 cells assessed as accumulation at G1 phase at 0.40 uM after 24 hrs by propidium iodide staining based flow cytometry (reference value: 61.01%); assay type: functional
MV4-11 [23] = assay: Cell cycle arrest in human MV4-11 cells assessed as accumulation at S phase at 0.04 uM after 24 hrs by propidium iodide staining based flow cytometry (reference value: 19.07%); assay type: functional
[24] = molecular target: Cyclin-dependent kinase 1/cyclin B1 (Homo sapiens, UniProt P06493); assay: (§3) Inhibition of CDK1/cyclin B (unknown origin) in presence of [gamma-33P]-ATP […]; assay type: protein-complex assay; conditions: read-out: Ki(app)
[25] = molecular target: MAP kinase-interacting serine/threonine-protein kinase 2 (Homo sapiens) (UniProt Q9HBH9); assay: Inhibition of recombinant full-length human N-terminal His6-tagged Mnk2 expressed in baculovirus infected Sf21 insect cells assessed as residual activity at 10 uM; values are per cent of control
[26] = molecular target: Dual specificity tyrosine-phosphorylation-regulated kinase 1B (Homo sapiens) (UniProt Q9Y463); assay: Inhibition of DYRK1B (unknown origin) assessed as residual activity at 10 uM
[27] = molecular target: Homeodomain-interacting protein kinase 2 (Homo sapiens) (UniProt Q9H2X6); assay: Inhibition of recombinant human N-terminal His6-tagged HIPK2 (165 to 564 amino acid residues) expressed in baculovirus infected Sf21 insect cells assessed as residual activity at 10 uM
[28] = molecular target: Cyclin-dependent kinase 7/ cyclin H (Homo sapiens) (UniProt P51946+P50613); assay: as §2; assay type: protein-complex assay
[29] = molecular target: Dual specificity tyrosine-phosphorylation-regulated kinase 1A (Rattus norvegicus) (UniProt Q63470); assay: Inhibition of recombinant rat N-terminal GST-tagged DYRK1A (1 to 499 amino acid residues) expressed in Escherichia coli assessed as residual activity at 10 uM
[30] = molecular target: Cyclin-dependent kinase 1/cyclin B1 (Homo sapiens) (UniProt P06493+P14635); assay: as §3; assay type: protein-complex assay

Dual specificity tyrosine-phosphorylation-regulated kinase 1B (Homo sapiens), sequence (Q9Y463 whole entry, looked up, the tested form may be a part): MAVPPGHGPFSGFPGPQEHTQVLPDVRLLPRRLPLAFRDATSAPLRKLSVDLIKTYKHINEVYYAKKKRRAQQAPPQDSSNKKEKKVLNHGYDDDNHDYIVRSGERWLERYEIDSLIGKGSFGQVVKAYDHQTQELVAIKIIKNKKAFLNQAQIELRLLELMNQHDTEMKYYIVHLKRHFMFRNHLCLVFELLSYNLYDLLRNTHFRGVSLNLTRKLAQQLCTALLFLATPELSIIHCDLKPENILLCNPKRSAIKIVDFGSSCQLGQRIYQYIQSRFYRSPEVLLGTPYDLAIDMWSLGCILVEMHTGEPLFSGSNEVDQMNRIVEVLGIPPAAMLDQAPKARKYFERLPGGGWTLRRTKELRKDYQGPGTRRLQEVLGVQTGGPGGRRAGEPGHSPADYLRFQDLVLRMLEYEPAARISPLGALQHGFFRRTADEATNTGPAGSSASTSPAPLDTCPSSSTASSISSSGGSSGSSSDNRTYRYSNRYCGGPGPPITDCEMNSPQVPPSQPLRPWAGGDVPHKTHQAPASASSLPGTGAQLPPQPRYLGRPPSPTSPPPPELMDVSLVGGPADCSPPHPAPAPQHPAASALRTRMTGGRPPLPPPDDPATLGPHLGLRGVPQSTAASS
Homeodomain-interacting protein kinase 2 (Homo sapiens), sequence (Q9H2X6 whole entry, looked up, the tested form may be a part): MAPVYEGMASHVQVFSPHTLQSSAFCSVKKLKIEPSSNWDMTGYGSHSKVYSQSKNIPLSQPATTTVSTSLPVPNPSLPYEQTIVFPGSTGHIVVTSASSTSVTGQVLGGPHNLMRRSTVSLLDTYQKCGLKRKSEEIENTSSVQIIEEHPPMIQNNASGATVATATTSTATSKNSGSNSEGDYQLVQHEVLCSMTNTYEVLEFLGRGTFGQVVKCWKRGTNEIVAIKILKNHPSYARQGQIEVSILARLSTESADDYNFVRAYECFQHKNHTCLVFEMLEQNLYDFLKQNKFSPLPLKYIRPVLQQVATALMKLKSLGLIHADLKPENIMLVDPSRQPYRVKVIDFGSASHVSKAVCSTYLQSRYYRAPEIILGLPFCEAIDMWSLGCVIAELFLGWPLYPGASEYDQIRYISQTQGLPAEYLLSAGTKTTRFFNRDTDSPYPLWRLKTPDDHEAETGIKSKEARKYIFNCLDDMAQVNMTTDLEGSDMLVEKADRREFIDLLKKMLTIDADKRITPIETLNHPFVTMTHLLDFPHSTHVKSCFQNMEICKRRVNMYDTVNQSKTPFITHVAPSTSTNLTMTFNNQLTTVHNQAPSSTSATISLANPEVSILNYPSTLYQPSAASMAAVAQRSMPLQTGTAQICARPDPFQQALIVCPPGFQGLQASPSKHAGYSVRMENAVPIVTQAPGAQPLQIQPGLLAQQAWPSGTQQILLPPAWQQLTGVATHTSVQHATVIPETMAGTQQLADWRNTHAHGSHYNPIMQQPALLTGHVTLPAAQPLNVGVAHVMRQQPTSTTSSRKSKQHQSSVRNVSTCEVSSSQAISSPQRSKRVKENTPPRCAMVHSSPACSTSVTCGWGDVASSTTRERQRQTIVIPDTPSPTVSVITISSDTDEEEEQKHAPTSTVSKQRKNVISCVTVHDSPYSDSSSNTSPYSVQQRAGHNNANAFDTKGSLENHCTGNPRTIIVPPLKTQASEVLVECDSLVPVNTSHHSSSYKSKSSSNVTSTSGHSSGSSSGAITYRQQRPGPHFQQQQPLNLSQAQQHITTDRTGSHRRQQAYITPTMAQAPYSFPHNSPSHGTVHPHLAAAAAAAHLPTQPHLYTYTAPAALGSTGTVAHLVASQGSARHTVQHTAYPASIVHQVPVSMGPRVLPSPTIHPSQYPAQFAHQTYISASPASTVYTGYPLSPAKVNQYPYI
Fibroblast growth factor receptor 1 (Homo sapiens), sequence (P11362 22-822 limits assumed): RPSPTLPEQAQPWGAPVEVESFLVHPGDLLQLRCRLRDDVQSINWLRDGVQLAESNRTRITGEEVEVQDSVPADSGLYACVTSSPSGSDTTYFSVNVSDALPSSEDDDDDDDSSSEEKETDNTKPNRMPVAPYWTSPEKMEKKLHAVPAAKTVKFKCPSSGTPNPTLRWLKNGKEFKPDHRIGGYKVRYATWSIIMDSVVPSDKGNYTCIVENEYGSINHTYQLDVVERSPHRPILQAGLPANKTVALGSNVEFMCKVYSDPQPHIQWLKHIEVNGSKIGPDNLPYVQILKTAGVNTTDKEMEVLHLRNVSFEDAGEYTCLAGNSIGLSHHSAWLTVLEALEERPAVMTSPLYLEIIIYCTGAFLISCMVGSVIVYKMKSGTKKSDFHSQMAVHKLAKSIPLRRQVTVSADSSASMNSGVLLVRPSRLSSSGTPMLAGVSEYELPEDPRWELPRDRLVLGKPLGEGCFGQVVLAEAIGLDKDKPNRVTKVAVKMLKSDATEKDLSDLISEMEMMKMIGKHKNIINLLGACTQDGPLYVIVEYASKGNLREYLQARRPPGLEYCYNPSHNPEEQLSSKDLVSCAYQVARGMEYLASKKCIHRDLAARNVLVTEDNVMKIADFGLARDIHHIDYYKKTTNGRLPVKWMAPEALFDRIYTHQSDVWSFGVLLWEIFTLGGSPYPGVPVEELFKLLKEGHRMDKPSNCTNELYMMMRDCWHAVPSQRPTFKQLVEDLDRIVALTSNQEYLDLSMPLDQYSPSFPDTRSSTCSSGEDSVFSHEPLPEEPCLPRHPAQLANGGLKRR
Vascular endothelial growth factor receptor 3 (Homo sapiens), sequence (P35916 whole entry): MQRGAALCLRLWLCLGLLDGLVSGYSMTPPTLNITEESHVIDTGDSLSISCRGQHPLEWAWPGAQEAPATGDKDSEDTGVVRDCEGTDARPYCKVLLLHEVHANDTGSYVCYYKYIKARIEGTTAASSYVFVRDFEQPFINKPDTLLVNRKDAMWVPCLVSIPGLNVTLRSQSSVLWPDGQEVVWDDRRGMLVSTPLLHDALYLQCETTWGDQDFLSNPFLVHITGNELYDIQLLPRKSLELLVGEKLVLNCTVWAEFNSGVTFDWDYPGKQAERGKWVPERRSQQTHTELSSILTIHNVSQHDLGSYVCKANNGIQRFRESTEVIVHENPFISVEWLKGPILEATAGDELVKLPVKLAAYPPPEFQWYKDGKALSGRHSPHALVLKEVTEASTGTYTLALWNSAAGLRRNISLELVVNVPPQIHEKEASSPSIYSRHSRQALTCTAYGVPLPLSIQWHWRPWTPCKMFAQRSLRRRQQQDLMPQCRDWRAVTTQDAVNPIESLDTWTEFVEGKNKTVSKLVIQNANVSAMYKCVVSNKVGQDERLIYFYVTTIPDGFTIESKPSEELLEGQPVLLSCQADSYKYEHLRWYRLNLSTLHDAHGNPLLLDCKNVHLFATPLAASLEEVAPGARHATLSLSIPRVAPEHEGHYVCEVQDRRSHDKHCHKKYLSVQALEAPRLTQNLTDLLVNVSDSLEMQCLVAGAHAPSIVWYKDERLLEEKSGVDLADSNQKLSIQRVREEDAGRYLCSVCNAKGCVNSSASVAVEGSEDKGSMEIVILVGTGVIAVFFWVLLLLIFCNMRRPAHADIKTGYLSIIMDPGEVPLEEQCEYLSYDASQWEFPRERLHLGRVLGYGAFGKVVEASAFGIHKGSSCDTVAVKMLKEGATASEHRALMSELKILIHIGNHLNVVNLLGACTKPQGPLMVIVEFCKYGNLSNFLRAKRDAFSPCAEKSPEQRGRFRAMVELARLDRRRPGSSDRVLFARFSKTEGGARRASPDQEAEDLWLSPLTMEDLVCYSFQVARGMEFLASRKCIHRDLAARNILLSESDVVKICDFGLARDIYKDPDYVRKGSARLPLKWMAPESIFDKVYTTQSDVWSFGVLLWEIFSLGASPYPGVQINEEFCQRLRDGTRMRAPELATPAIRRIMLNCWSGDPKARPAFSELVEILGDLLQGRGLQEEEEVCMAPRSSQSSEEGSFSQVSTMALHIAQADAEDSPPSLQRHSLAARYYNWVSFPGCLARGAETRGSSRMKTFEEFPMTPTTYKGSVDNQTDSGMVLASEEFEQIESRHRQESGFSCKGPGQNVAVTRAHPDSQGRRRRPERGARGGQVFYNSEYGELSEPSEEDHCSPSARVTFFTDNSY
Receptor-type tyrosine-protein kinase FLT3 (Homo sapiens), sequence (P36888 whole entry, the tested form may be a part): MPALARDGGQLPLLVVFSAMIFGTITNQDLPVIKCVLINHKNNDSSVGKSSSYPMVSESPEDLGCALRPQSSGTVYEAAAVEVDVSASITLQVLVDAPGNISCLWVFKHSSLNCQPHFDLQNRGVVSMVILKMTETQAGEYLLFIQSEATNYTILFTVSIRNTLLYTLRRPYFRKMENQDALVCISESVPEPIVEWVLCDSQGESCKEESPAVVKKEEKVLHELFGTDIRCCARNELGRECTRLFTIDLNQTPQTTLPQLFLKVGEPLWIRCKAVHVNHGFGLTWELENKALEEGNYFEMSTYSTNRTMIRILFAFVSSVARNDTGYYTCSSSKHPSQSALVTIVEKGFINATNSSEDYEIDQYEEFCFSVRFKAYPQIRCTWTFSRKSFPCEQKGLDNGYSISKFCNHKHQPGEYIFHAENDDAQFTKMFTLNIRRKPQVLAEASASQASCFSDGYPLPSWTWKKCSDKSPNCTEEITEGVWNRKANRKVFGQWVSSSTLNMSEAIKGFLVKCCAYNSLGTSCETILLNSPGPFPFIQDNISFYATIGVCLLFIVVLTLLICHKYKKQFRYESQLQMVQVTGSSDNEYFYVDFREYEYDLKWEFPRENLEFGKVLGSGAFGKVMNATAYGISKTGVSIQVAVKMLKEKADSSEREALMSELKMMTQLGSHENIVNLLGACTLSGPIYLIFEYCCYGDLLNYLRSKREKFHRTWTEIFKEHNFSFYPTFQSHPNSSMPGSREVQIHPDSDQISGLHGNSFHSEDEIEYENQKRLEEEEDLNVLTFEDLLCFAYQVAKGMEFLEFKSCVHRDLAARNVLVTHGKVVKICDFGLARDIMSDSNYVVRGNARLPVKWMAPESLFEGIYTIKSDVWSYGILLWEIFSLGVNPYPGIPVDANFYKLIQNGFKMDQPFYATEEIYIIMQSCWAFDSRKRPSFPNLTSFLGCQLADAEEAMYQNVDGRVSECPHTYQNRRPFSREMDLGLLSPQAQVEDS

- residual activity [1]: < 10%
- residual activity [2]: < 10%
- GI50 (MDA-MB-453): 0.07 µM
- residual activity [8]: < 10%
- residual activity [10]: < 10%
- residual activity [11]: < 10%
- Ki [12]: 1.11 µM
- residual activity [17]: < 10%
- GI50 (MV4-11 [18]): 0.023 µM
- residual activity [20]: < 10%
- residual activity (Homo sapiens): < 10%
- Ki (CDK2/Cyclin A2): > 5 µM
- Ki [24]: > 5 µM
- residual activity [25]: < 10%
SMILES: Cc1nc(NC2CCCC2)sc1-c1ccnc(Nc2ccc(N3CCNCC3)cn2)n1
- Activity (MV4-11 [3]): 4.23%
- Activity (MV4-11 [4]): 12.73%
- Activity (MV4-11 [5]): 4.7%
- residual activity [6]: < 10%
- Activity (MV4-11 [7]): 13.52%
- Activity (MV4-11 [9]): Dose-dependent effect
- Activity (MV4-11 [13]): 6.3%
- Activity (MV4-11 [14]): 4.01%
- Activity (MV4-11 [15]): 72.09%
- Activity (MV4-11 [16]): 64.05%
- Activity (MV4-11 [19]): 5.9%
- Activity (MV4-11 [21]): 9.96%
- Activity (MV4-11 [22]): 85 - 85.24%
- Activity (MV4-11 [23]): 17.01%

- inhibition [26]: Active
- inhibition [27]: Active
- GI50 (MDA-MB-453): 0.356 µM
- Ki(app) [28]: inactive
- GI50 (MV4-11 [18]): 0.454 µM
- inhibition [29]: Active
- Ki(app) [30]: inactive
SMILES: Cc1nc(NC2CCCC2)sc1-c1nc(Nc2ccc(N3CCC(N(C)C)CC3)cn2)ncc1F

From ChEMBL document CHEMBL4004830 (J Med Chem, 2017)
